Consider 36 molecules from ChEMBL document CHEMBL3758131, “Towards new 5-HT7 antagonists among arylsulfonamide derivatives of (aryloxy)ethyl-alkyl amines: Multiobjective based design, synthesis, and antidepressant and anxiolytic properties” (Eur J Med Chem, 2016).

Data set [1] has as its target T1, 5-hydroxytryptamine receptor 7 (Homo sapiens, UniProt P34969). The data set is described as follows: Displacement of [3H]-5-CT from human 5-HT7B receptor expressed in HEK293 cells after 1 hr. Format: cell-based. In short, it runs like this:
(§1)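 Competition binding on membranes from HEK293 cells stably expressing human 5-HT7b or 5-HT1A. Incubation 1 h, at 37 °C for 5-HT7b and at room temperature for 5-HT1A. Non-specific binding defined with 10 µM 5-HT.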

The species entered for a further data set is Homo sapiens. The data set is described as follows: Selectivity index ratio of Ki for human 5-HT1A receptor to Ki for human 5-HT7B.
The target of data set [2] is T2, 5-hydroxytryptamine receptor 1A (Homo sapiens, UniProt P08908).
T2 sequence (P08908 whole entry): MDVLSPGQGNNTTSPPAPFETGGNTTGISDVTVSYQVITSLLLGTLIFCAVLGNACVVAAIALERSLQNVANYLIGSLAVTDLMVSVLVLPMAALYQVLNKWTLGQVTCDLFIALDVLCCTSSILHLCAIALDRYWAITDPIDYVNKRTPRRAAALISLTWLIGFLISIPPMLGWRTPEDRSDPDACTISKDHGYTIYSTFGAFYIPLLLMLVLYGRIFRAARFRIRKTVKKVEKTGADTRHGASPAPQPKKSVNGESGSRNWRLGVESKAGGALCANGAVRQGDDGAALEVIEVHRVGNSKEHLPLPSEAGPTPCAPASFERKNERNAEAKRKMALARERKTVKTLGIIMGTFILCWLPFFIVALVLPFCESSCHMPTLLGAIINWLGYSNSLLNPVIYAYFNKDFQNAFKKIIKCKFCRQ
The data set can be described thus: Displacement of [3H]-8-OH-DPAT from human 5-HT1A receptor expressed in HEK293 cells after 1 hr. Format: cell-based. In short, it runs like this:
as §1
On the technique in general: Displacement assays read how much labelled ligand stays bound in the presence of the test substance.

For data set [3], the system named is Mus musculus. The data set can be described thus: Toxicity in ip dosed C57BL/6J mouse assessed as effect on spontaneous locomotory activity at MED measured over 1 min 15 secs. As to conditions: in vivo. Format: organism-based.
Data set [4] relates to Mus musculus. The data set is described as follows: Toxicity in ip dosed C57BL/6J mouse assessed as effect on spontaneous locomotory activity at MED measured over 6 mins. Format: organism-based. The settings on record: in vivo, 0.1 h. In short, it runs like this:
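Mice habituated 30 min in individual cages, then ambulation counted over a period matching each behavioural test: 6 min for the tail suspension test and 1 min 15 s for the four-plate test. Compounds given ip at the active doses.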

Data set [5] concerns the target T1, 5-hydroxytryptamine receptor 7. The data set is described as follows: Antagonist activity at human 5-HT7B receptor expressed in […] cells assessed as inhibition of 5-CT induced cAMP production at 10^-6 M after 30 mins by TR-FRET assay. Format: functional, cell-based. (In general: cAMP levels reflect the balance of adenylyl cyclase and phosphodiesterase activity.)

Data set [6] has the same target. The data set is described as follows: Antagonist activity at human 5-HT7B receptor expressed in CHO cells assessed as inhibition of 5-CT induced cAMP production at 10^-7 M after 30 mins by TR-FRET assay. Format: functional, cell-based.
Data set [7] deals with 5-hydroxytryptamine receptor 2A (Homo sapiens, UniProt P28223). The data set can be described thus: Displacement of [3H]-Ketanserin from human 5-HT2A receptor expressed in HEK293 cells after 1 hr. Format: cell-based.
Chain of 5-hydroxytryptamine receptor 2A (P28223 whole entry): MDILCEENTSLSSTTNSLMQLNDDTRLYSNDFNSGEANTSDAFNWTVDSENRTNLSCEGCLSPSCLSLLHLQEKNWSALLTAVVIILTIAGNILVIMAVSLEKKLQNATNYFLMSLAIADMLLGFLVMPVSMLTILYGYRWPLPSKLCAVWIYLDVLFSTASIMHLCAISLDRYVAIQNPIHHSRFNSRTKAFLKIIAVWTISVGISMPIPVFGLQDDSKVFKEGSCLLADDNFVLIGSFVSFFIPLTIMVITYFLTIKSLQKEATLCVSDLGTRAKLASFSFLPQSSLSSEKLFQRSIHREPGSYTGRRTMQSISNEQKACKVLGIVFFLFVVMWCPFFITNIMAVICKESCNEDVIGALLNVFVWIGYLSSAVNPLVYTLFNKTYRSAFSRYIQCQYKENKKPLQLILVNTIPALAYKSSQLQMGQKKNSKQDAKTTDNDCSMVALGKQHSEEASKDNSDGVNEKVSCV

T1 sequence (P34969 whole entry): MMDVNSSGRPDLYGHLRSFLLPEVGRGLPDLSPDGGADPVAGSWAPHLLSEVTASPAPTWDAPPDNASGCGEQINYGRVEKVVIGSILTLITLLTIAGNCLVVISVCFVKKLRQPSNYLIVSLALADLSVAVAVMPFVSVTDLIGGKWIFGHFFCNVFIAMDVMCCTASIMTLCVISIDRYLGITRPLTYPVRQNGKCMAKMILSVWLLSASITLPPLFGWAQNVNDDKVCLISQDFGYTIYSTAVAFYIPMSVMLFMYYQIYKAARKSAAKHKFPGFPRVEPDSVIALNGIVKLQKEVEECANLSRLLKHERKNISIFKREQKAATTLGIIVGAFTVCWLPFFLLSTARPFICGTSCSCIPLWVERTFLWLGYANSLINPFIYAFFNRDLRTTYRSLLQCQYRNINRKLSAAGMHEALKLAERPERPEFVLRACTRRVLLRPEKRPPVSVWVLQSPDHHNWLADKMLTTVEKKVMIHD

With `Nc1ccc(S(=O)(=O)NC2CCN(CCOc3ccccc3-c3ccccc3)CC2)cc1`, the Ki stood at 26 nM in data set [1] and 407 nM in data set [2]. Besides, in the data set filed under Homo sapiens, the Ratio Ki turned out to be 16.
For `O=S(=O)(NC1CC2CCC(C1)N2CCOc1cccc(-c2ccccc2)c1)c1ccc(F)cc1` (stereo not given) the same measures were 14 nM, 170 nM and 12.
Turning to `O=S(=O)(NC1CCN(CCOc2ccccc2C2CCCC2)CC1)c1cccc(Cl)c1`, the Ki is 17 nM in data set [1] and 556 nM in data set [2]. For the same molecule, the Ratio Ki in the data set filed under Homo sapiens is 33.
Take `CC(C)(C)c1ccccc1OCCN1CCC(NS(=O)(=O)c2cccc(Cl)c2)CC1`: the results for the Ki in data set [1] and in data set [2] were 74 nM and 1850 nM, respectively. In addition, the Ratio Ki in the data set filed under Homo sapiens turned out to be 25.
In turn, `CC(C)c1ccccc1OCCN1CC(NS(=O)(=O)c2cccc(F)c2)C1` returned a Ki in data set [2] of 28 nM.
With `O=S(=O)(c1cccc(Cl)c1)N1CC2CC1CN2CCOc1ccccc1-c1ccccc1` (stereo not given), the values for the Ki in data set [1] and in data set [2] were 319 nM and 2670 nM, respectively. In addition, the Ratio Ki in the data set listed under Homo sapiens was found to be 8.
Regarding `CC(C)Oc1ccccc1OCCN1CCC(NS(=O)(=O)c2ccc(F)cc2)CC1`, the Ki in data set [1] worked out at 27 nM; in data set [2] it was 197 nM.
In the case of `O=S(=O)(NC1CN(CCOc2ccccc2-c2ccccc2)C1)c1cccc(Cl)c1`, the Ki came to 20 nM in data set [1] and 23 nM in data set [2]. For the same molecule, the Ratio Ki in the data set listed under Homo sapiens turned out to be 1.
As to `CC(C)c1cccc(OCCN2C3CCC2CC(NS(=O)(=O)c2cnn(C)c2)C3)c1` (stereo not given), the Ki in data set [1] turned out to be 70 nM; in data set [2] it was 431 nM. The Ratio Ki in the data set filed under Homo sapiens was determined as 6.
Consider `CC(C)c1ccccc1OCCN1CCC(NS(=O)(=O)c2ccc(N)cc2)CC1`, for which the Ki stood at 39 nM in data set [1] and 502 nM in data set [2]. Also, the Ratio Ki in the data set filed under Homo sapiens came out at 13.
For `O=S(=O)(c1ccc(F)cc1)N1CC2CC1CN2CCOc1ccccc1-c1ccccc1` (stereo not given) the same measures were 292 nM, 1070 nM and 4.
On to `CC(C)c1ccccc1OCCN1CCC(NC(=O)Nc2ccc(F)cc2)CC1`, for which the Ki in data set [1] came out at 201 nM; in data set [2], 190 nM. Further, the Ratio Ki in the data set filed under Homo sapiens was 1.
For `CC(C)c1ccccc1OCCN1CC2CC1CN2S(=O)(=O)c1ccc(F)cc1` (stereo not given) the same measures were 162 nM, 260 nM and 2.
Regarding `O=C(Nc1cccc(Cl)c1)NC1CCN(CCOc2ccccc2-c2ccccc2)CC1`, the Ki is 198 nM in data set [1] and 718 nM in data set [2]. Also, in the data set listed under Homo sapiens, the Ratio Ki came to 4.
For `Cn1cc(S(=O)(=O)NC2CN(CCOc3ccccc3-c3ccccc3)C2)cn1` the same measures were 40 nM, 46 nM and 1.
For `CC(C)c1ccccc1OCCN1CCC(NC(=O)Nc2cccc(Cl)c2)CC1` the same measures were 264 nM, 591 nM and 2.
`O=S(=O)(NC1CC2CCC(C1)N2CCOc1cccc(-c2ccccc2)c1)c1cccc(F)c1` (stereo not given): the Ki in data set [1] is 12 nM; in data set [2] it was 123 nM. In addition, the Ratio Ki in the data set listed under Homo sapiens is 10.
For the molecule `CC(C)c1cccc(OCCN2C3CCC2CC(NS(=O)(=O)c2cc(F)ccc2F)C3)c1` (stereo not given), the Ki in data set [1] was found to be 4 nM; in data set [2], 51 nM. Further, the Ratio Ki in the data set listed under Homo sapiens amounted to 13.
For `CC(C)c1ccccc1OCCN1CCC(NS(=O)(=O)c2cccnc2)CC1` the same measures were 72 nM, 371 nM and 5.
With `CC(C)c1cccc(C(C)C)c1OCCN1CCC(NS(=O)(=O)c2ccc(F)cc2)CC1`, the Ki in data set [1] came out at 1920 nM; in data set [2] it was 6150 nM.
Turning to `CN1C(=O)CN=C(c2ccccc2)c2cc(Cl)ccc21` [DIAZEPAM], the Activity entry with Mus musculus [3] and with Mus musculus [4] was “Non-toxic” each time.
For `CC(C)c1ccccc1OCCN1CC2CC1CN2S(=O)(=O)c1cccc(Cl)c1` (stereo not given), the Ki in data set [1] was found to be 168 nM; in data set [2], 393 nM. Also, in the data set filed under Homo sapiens, the Ratio Ki was determined as 2.
For `CC(C)c1cccc(OCCN2C3CCC2CC(NS(=O)(=O)c2ccc(F)c(F)c2)C3)c1` (stereo not given) the same measures were 9 nM, 99 nM and 11.
For `CC(C)c1ccccc1OCCN1CC(NS(=O)(=O)c2ccc(F)cc2)C1` the same measures were 7 nM, 45 nM and 6.
`O=S(=O)(NC1CCN(CCOc2ccccc2C2CCCC2)CC1)c1ccc(F)cc1`: the Ki in data set [1] was 16 nM; in data set [2], 373 nM. Further, in the data set listed under Homo sapiens, the Ratio Ki is 23.
In the case of `O=S(=O)(NC1CCN(CCOc2ccccc2-c2ccccc2)CC1)c1cccnc1`, the Ki in data set [1] came out at 53 nM; in data set [2] it was 536 nM. Also, the Ratio Ki in the data set filed under Homo sapiens was 10.
For `Cn1cc(S(=O)(=O)NC2CCN(CCOc3ccccc3C(C)(C)C)CC2)cn1` the same measures were 84 nM, 5550 nM and 66.
In the case of `CC(C)(C)c1ccccc1OCCN1CCC(NS(=O)(=O)c2ccc(F)cc2)CC1`, the Ki worked out at 54 nM in data set [1] and 4570 nM in data set [2]. Also, in the data set listed under Homo sapiens, the Ratio Ki worked out at 85.
For `O=S(=O)(NC1CC2CCC(C1)N2CCOc1cccc(-c2ccccc2)c1)c1ccc(F)c(F)c1` (stereo not given) the same measures were 20 nM, 74 nM and 4.
For `CC(C)c1ccccc1OCCN1CCC(NC(=O)c2ccc(F)cc2)CC1` the same measures were 285 nM, 199 nM and 1.
For `O=C(NC1CCN(CCOc2ccccc2-c2ccccc2)CC1)c1cccc(Cl)c1` the same measures were 197 nM, 148 nM and 1.
For `CC(C)c1ccccc1OCCN1CCC(NS(=O)(=O)c2cccc(F)c2)CC1`, the inhibition in data set [5] was determined as 99%; in data set [6] it was 70%. In data set [7], this molecule came in with a Ki of 178 nM.
On to `CC(C)c1cccc(OCCN2C3CCC2CC(NS(=O)(=O)c2cccc(Cl)c2)C3)c1` (stereo not given), for which the inhibition constant (Ki) is 4 nM in data set [1] and 206 nM in data set [2]. The Ratio Ki in the data set filed under Homo sapiens was found to be 52.
For `Cc1ccccc1OCCN1CCC(NS(=O)(=O)c2ccc(F)cc2)CC1`, the Ki was determined as 163 nM in data set [1] and 745 nM in data set [2].
`O=S(=O)(NC1CCN(CCOc2ccccc2)CC1)c1ccc(F)cc1`: the values for the Ki in data set [1] and in data set [2] were 855 nM and 1760 nM, respectively.
In the case of `COc1ccccc1OCCN1CCC(NS(=O)(=O)c2ccc(F)cc2)CC1`, the Ki came to 344 nM in data set [1] and 463 nM in data set [2].

Broadly, the Ki is the equilibrium dissociation constant of an inhibitor or competing ligand from its target. A higher Ki goes with a looser hold on the target. What is called inhibition is the drop in the measured response relative to a control, in per cent.
